Assays:
[1] = tested on: Human immunodeficiency virus 1; test: Antiviral activity against HIV1 assessed as inhibition of cytopathic effect by microtiter syncytium formation infectivity assay; type: functional, organism-based
Summary of the method: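 HIV-1 cytopathic-effect inhibition read as syncytium formation in microtiter format; EC50 derived. AZT positive control.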

[2] = Cytotoxicity against human C8166 cells by MTT assay; type: cell-based
Summary of the method: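 C8166 cells assessed for cytotoxicity by MTT; CC50 derived. AZT positive control.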

[3] = Therapeutic index, ratio of CC50 for human C8166 cells to EC50 for HIV1; type: cell-based; settings: read-out: Ratio CC50/EC50
Summary of the method: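 Therapeutic index computed as CC50 (MTT cytotoxicity in C8166 cells) divided by EC50 (inhibition of HIV-1 cytopathic effect, syncytium formation in microtiter assay).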

A549 = test: Cytotoxicity against human A549 cells after 48 hrs by MTT assay; type: functional, cell-based; settings: A549, 48 h
HL-60 = test: Cytotoxicity against human HL60 cells after 48 hrs by MTT assay; type: functional, cell-based; settings: HL-60, 48 h
MCF7 = test: Cytotoxicity against human MCF7 cells after 48 hrs by MTT assay; type: functional, cell-based; settings: MCF7, 48 h
SMMC-7721 = test: Cytotoxicity against human SMMC7721 cells after 48 hrs by MTT assay; type: functional, cell-based; settings: SMMC-7721, 48 h
SW480 = test: Cytotoxicity against human SW480 cells after 48 hrs by MTT assay; type: functional, cell-based; settings: SW480, 48 h

SMILES	EC50 [1] [µM]	CC50 [2] [µM]	selectivity ratio [3]	IC50 (A549) [µM]	IC50 (HL-60) [µM]	IC50 (MCF7) [µM]	IC50 (SMMC-7721) [µM]	IC50 (SW480) [µM]
C=C1[C@@H]([C@H](C)CC/C=C(/C)C(=O)O)CC[C@@]2(C)[C@@H]3CC[C@@H](C(C)(C)C(=O)O)[C@](C)(CC(=O)O)C3=C[C@@H]12	68.7	> 200	> 2.9	> 10	> 10	> 10	> 10	> 10
C=C1[C@@H]([C@H](C)CC/C=C(/C)C(=O)O)CC[C@@]2(C)C3=C(C[C@@H]12)[C@@](C)(CC(=O)O)[C@H](C(C)(C)C(=O)O)CC3	120	> 200	> 1.7	–	–	–	–	–
C=C1[C@@H]([C@H](C)CC/C=C(/C)C(=O)O)CC[C@@]2(C)[C@@H]3CC[C@H]4C(C)(C)OC(=O)CC[C@]4(C)C3=C[C@@H]12	–	–	–	> 10	> 10	> 10	> 10	> 10
CC1=C([C@H](C)CC/C=C(/C)C(=O)O)CC[C@@]2(C)[C@@H]3CC[C@H]4C(C)(C)C(=O)CC[C@]4(C)C3=C[C@@H]12	62	116	1.9	> 10	> 10	> 10	> 10	> 10
CO[C@@]12CC[C@H]3C(C)(C)C(=O)CC[C@]3(C)C1=CC1=C(C=O)[C@@H]([C@H](C)CC/C=C(/C)C(=O)O)CC[C@]12C	116	> 200	> 1.7	–	–	–	–	–
C=C1[C@@H]([C@H](C)CC/C=C(/C)C(=O)O)CC[C@@]2(C)[C@@H]3CC[C@@H](C(C)(C)O)[C@](C)(CCC(=O)O)C3=C[C@@H]12	58.7	143	2.4	–	–	–	–	–
C=C1[C@@H]([C@H](C)CC/C=C(/C)C(=O)O)CC[C@@]2(C)[C@@H]3CC[C@@H](C(C)(C)O)[C@](C)(CCC(=O)OC)C3=C[C@@H]12	81.2	142	1.8	> 10	> 10	> 10	> 10	> 10
C=C(C)[C@@H]1CC[C@@H]2C(=C[C@@]3(OC)C(=C)[C@@H]([C@H](C)CC/C=C(/C)C(=O)O)CC[C@@]23C)[C@@]1(C)CCC(=O)O	70	184	2.6	> 10	> 10	> 10	> 10	> 10
C=C1[C@@H]([C@H](C)CC/C=C(/C)C(=O)O)CC[C@@]2(C)[C@@H]3CC[C@@H](C(=C)C)[C@](C)(CCC(=O)O)C3=C[C@@H]12	88.2	203	2.3	> 10	> 10	> 10	> 10	> 10
Cc1cn([C@H]2C[C@H](N=[N+]=[N-])[C@@H](CO)O2)c(=O)[nH]c1=O [ZIDOVUDINE]	0.02	4690	> 230000	–	–	–	–	–

— ChEMBL document CHEMBL3593189, “Kadcoccinic Acids A-J, Triterpene Acids from Kadsura coccinea” (J Nat Prod, 2015)
